Among the data in ChEMBL document CHEMBL1130383, “Anesthetic activity of novel water-soluble 2 beta-morpholinyl steroids and their modulatory effects at GABAA receptors” (J Med Chem, 1997) are HD50, IC50 and POT values, retold here.

The test system of one test is Mus musculus. Kind of test: Hypnotic dose was determined by observing loss of righting reflex for a minimum period of 30 sec in 50% of treated mice after i.v. administration. It is filed as functional. In outline:
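Male CFLP mice (25–35 g), tested in the light period. Groups of eight received an i.v. lateral tail vein injection over 10 s (10 mL kg-1) on a μmol/kg dose series, e.g. 2–16, with extra doses added. Vehicle was saline for amine salts; standards were in HPCD/saline, emulsion or saline. HD50 with 95% confidence limits was obtained by probit analysis of the fraction showing LRR ≥30 s.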

For test [1], the target named is GABA-A receptor; anion channel. Kind of test: The concentration required to inhibit 50% of binding of [35S]TBPS to Gamma-aminobutyric acid A receptor to rat whole brain membranes. It is filed as cell membranes.
For test [2], the target named is GABA-A receptor; anion channel (Bos taurus) (UniProt P10063+P08220+P20237+P08219+P10064+P22300). The experiment in a line: Concentration required to potentiate GABA-evoked currents in voltage-clamped bovine chromaffin cells by 300%. It is filed as functional. In outline:
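Adult bovine chromaffin cells, primary culture, recorded 4 h to 2 days after plating. Whole-cell patch clamp, continuous superfusion with 140 mM NaCl, 2.8 mM KCl, 2 mM MgCl2, 1 mM CaCl2, 10 mM HEPES (pH 7.2). CsCl-based pipette solution, room temperature (18–22 °C). Currents filtered at 500 Hz. Steroid concentration enhancing the GABA-evoked response by 300% of control was interpolated; mean ± SEM of N cells.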

For orientation: IC50 means the concentration that inhibits the measured activity by half. A higher IC50 goes with weaker potency in that assay. The molecule `CCC[C@H]1CN([C@H]2C[C@@]3(C)[C@@H](CC[C@H]4[C@@H]5CC[C@H](C(C)=O)[C@@]5(C)CC(=O)[C@@H]43)C[C@@H]2O)CCO1` gave an HD50 in the test with Mus musculus of 10.8 µM/kg. Moreover, the IC50 in test [1] came out at 948 nM.

The molecule `CCC[C@@H]1CN([C@H]2C[C@@]3(C)[C@@H](CC[C@H]4[C@@H]5CC[C@H](C(C)=O)[C@@]5(C)CC(=O)[C@@H]43)C[C@@H]2O)CCO1` came in with an HD50 in the test on Mus musculus of 6.4 µM/kg. The molecule further returned an IC50 in test [1] of 142 nM.

Regarding `CC(=O)[C@H]1CC[C@H]2[C@@H]3CC[C@H]4C[C@H](O)[C@@H](N5CCO[C@H](C)C5)C[C@]4(C)[C@H]3C(=O)C[C@]12C`, the HD50 with Mus musculus is 17 µM/kg. Moreover, in test [1], the IC50 came out at 1140 nM.

Regarding `CCC1(CC)CN([C@H]2C[C@@]3(C)[C@@H](CC[C@H]4[C@@H]5CC[C@H](C(C)=O)[C@@]5(C)CC(=O)[C@@H]43)C[C@@H]2O)CCO1`, the HD50 with Mus musculus turned out to be 12 µM/kg. In addition, in test [1], the IC50 turned out to be 79 nM.

`C[C@]12C[C@H](N3CCOCC3)[C@@H](O)C[C@@H]1CC[C@@H]1[C@@H]2CC[C@]2(C)[C@@H](C(=O)CBr)CC[C@@H]12` came in with an HD50 in the test on Mus musculus of 22.8 µM/kg. Moreover, the IC50 in test [1] amounted to 148 nM.

In turn, `CC(=O)[C@H]1CC[C@H]2[C@@H]3CC[C@H]4C[C@H](O)CC[C@]4(C)[C@H]3CC[C@]12C` [BREXANOLONE] returned an HD50 in the test on Mus musculus of 10 µM/kg. In test [2], the POT stood at 105 nM. In addition, in test [1], the IC50 was found to be 91 nM.

Consider `CC(=O)[C@H]1CC[C@H]2[C@@H]3CC[C@H]4C[C@H](O)[C@@H](N5CCO[C@@H](C)C5)C[C@]4(C)[C@H]3CC[C@]12C`, for which the HD50 with Mus musculus was found to be 29 µM/kg. In test [1], this molecule had a 50% inhibitory concentration (IC50) of 424 nM.

In the test with Mus musculus, `CC(=O)[C@H]1CC[C@H]2[C@@H]3CC[C@H]4C[C@H](O)[C@@H](N5CCSCC5)C[C@]4(C)[C@H]3C(=O)C[C@]12C` showed an HD50 of 20 µM/kg. In test [1], the IC50 was determined as 1390 nM.

Turning to `CC(=O)[C@H]1CC[C@H]2[C@@H]3CC[C@H]4C[C@H](O)[C@@H](N5CC(C)(C)OC(C)(C)C5)C[C@]4(C)[C@H]3C(=O)C[C@]12C`, the HD50 in the test on Mus musculus was determined as 8.3 µM/kg. The molecule further returned an IC50 in test [1] of 127 nM.

As for `CC1(C)CN([C@H]2C[C@@]3(C)[C@@H](CC[C@H]4[C@@H]5CC[C@H](C(=O)CN=[N+]=[N-])[C@@]5(C)CC(=O)[C@@H]43)C[C@@H]2O)CCO1`, the HD50 with Mus musculus stood at 10.7 µM/kg. In addition, the IC50 in test [1] stood at 2170 nM.

In turn, `CC(=O)[C@H]1CC[C@H]2[C@@H]3CC[C@H]4C[C@H](O)[C@@H](N5CC(C)(C)SC(C)(C)C5)C[C@]4(C)[C@H]3C(=O)C[C@]12C` returned an HD50 with Mus musculus of 61.8 µM/kg. Besides, the IC50 in test [1] came to 231 nM.

Turning to `CC(=O)[C@H]1CC[C@H]2[C@@H]3CC[C@H]4C[C@H](O)[C@@H](N5CCOC(C)(C)C5)C[C@]4(C)[C@H]3C(=O)C[C@]12C`, in the test on Mus musculus, the HD50 stood at 9.8 µM/kg. The POT in test [2] turned out to be 700 nM.

Regarding `CC1(C)CN([C@H]2C[C@@]3(C)[C@@H](CC[C@@H]4[C@@H]3CC[C@]3(C)[C@@H](C(=O)CO)CC[C@@H]43)C[C@@H]2O)CCO1`, the HD50 in the test with Mus musculus is 18.4 µM/kg. For the same molecule, the POT in test [2] amounted to 310 nM. The molecule also showed a half-inhibitory concentration (IC50) in test [1] of 267 nM.

In the test on Mus musculus, `CC(=O)OCC(=O)[C@H]1CC[C@H]2[C@@H]3CC[C@H]4C[C@H](O)[C@@H](N5CCOCC5)C[C@]4(C)[C@H]3CC[C@]12C` registered an HD50 of 31 µM/kg. In addition, the POT in test [2] is 660 nM. This molecule also returned an IC50 in test [1] of 270 nM.

In the test with Mus musculus, `CC[C@@H]1CN([C@H]2C[C@@]3(C)[C@@H](CC[C@@H]4[C@@H]3CC[C@]3(C)[C@@H](C(C)=O)CC[C@@H]43)C[C@@H]2O)CCO1` yielded an HD50 of 11.2 µM/kg. The molecule further had an IC50 in test [1] of 910 nM.

For `CC(=O)[C@H]1CC[C@H]2[C@@H]3CC[C@H]4C[C@H](O)[C@@H](N5CCO[C@H](Cc6ccccc6)C5)C[C@]4(C)[C@H]3C(=O)C[C@]12C`, the HD50 in the test on Mus musculus amounted to 12.6 µM/kg. In test [1], this molecule gave an IC50 of 131 nM.

The molecule `C[C@]12CC[C@@H](O)C[C@@H]1CC[C@@H]1[C@@H]2CC[C@]2(C)[C@@H](C(=O)CO)CC[C@@H]12` gave an HD50 in the test with Mus musculus of 18.5 µM/kg. In addition, in test [2], the POT stood at 300 nM. The IC50 in test [1] was found to be 220 nM.

In turn, `CC(=O)[C@H]1CC[C@H]2[C@@H]3CC[C@H]4C[C@H](O)[C@@H](N5CCO[C@H](CC(C)C)C5)C[C@]4(C)[C@H]3C(=O)C[C@]12C` came in with an HD50 in the test on Mus musculus of 6.5 µM/kg. For the same molecule, the IC50 in test [1] amounted to 53 nM.

`CC(=O)[C@H]1CC[C@H]2[C@@H]3CC[C@H]4C[C@H](O)[C@@H](N5CCOCC5)C[C@]4(C)[C@H]3CC[C@]12C` showed an HD50 with Mus musculus of 22.2 µM/kg. Moreover, in test [2], the POT is 215 nM.

In the case of `CCCCC1(CCCC)CN([C@H]2C[C@@]3(C)[C@@H](CC[C@H]4[C@@H]5CC[C@H](C(C)=O)[C@@]5(C)CC(=O)[C@@H]43)C[C@@H]2O)CCO1`, the HD50 in the test on Mus musculus came out at 31.1 µM/kg. Besides, the IC50 in test [1] came to 53 nM.

`C[C@]12C[C@H](N3CCOCC3)[C@@H](O)C[C@@H]1CC[C@@H]1[C@@H]2CC[C@]2(C)[C@@H](C(=O)CO)CC[C@@H]12` gave an HD50 in the test with Mus musculus of 31.6 µM/kg. For the same molecule, in test [2], the POT was 2300 nM. The molecule also showed an IC50 in test [1] of 3040 nM.

Consider `CC(=O)[C@H]1CC[C@H]2[C@@H]3CC[C@H]4C[C@H](O)[C@@H](N5CCSCC5)C[C@]4(C)[C@H]3CC[C@]12C`, for which, in the test on Mus musculus, the HD50 was determined as 40.5 µM/kg.

On to `CC(=O)[C@H]1CC[C@H]2[C@@H]3CC[C@H]4C[C@H](O)[C@@H](N5CCO[C@@H](Cc6ccccc6)C5)C[C@]4(C)[C@H]3C(=O)C[C@]12C`, for which the HD50 in the test on Mus musculus was 12.8 µM/kg. In test [1], this molecule gave an IC50 of 100 nM.

In the test on Mus musculus, `CC1(C)CN([C@H]2C[C@@]3(C)[C@@H](CC[C@H]4[C@@H]5CC[C@H](C(=O)CCl)[C@@]5(C)CC(=O)[C@@H]43)C[C@@H]2O)CCO1` came in with an HD50 of 13.4 µM/kg. Besides, the POT in test [2] was 450 nM. In test [1], this molecule had an IC50 of 206 nM.

In the test on Mus musculus, `CC1(C)CN([C@H]2C[C@@]3(C)[C@@H](CC[C@H]4[C@@H]5CC[C@H](C(=O)CSC#N)[C@@]5(C)CC(=O)[C@@H]43)C[C@@H]2O)CCO1` gave an HD50 of 10 µM/kg. In test [1], the IC50 amounted to 316 nM.

`CC(=O)[C@H]1CC[C@H]2[C@@H]3CC[C@H]4C[C@H](O)[C@@H](N5CCOC(c6ccccc6)(c6ccccc6)C5)C[C@]4(C)[C@H]3C(=O)C[C@]12C` showed an HD50 in the test with Mus musculus of 49.9 µM/kg. The molecule also returned an IC50 in test [1] of 497 nM.

`CC(=O)OCC(=O)[C@H]1CC[C@H]2[C@@H]3CC[C@H]4C[C@H](O)[C@@H](N5CCOC(C)(C)C5)C[C@]4(C)[C@H]3CC[C@]12C`: the HD50 in the test with Mus musculus turned out to be 16.9 µM/kg. In addition, in test [1], the IC50 worked out at 387 nM.

Molecule `CC(=O)SCC(=O)[C@H]1CC[C@H]2[C@@H]3CC[C@H]4C[C@H](O)[C@@H](N5CCOCC5)C[C@]4(C)[C@H]3CC[C@]12C` returned an HD50 with Mus musculus of 33.8 µM/kg. In test [1], this molecule registered an IC50 of 235 nM.

In turn, `CC(=O)[C@H]1CC[C@H]2[C@@H]3CC[C@H]4C[C@H](O)[C@@H](N5C[C@@H](C)O[C@@H](C)C5)C[C@]4(C)[C@H]3CC[C@]12C` yielded an HD50 in the test with Mus musculus of 26 µM/kg.

In turn, `CC(=O)[C@H]1CC[C@H]2[C@@H]3CC[C@H]4C[C@H](O)[C@@H](N5CCSC(C)(C)C5)C[C@]4(C)[C@H]3CC[C@]12C` had an HD50 with Mus musculus of 51.9 µM/kg. In test [1], this molecule had a half-maximal inhibitory concentration (IC50) of 115 nM.

Take `C[C@]12C[C@H](N3CCOCC3)[C@@H](O)C[C@@H]1CC[C@H]1[C@@H]3CC[C@H](C(=O)CO)[C@@]3(C)CC(=O)[C@@H]12`: the HD50 with Mus musculus was 198.2 µM/kg. The concentration for half-maximal inhibition (IC50) in test [1] turned out to be 1160 nM.

Molecule `CC[C@H]1CN([C@H]2C[C@@]3(C)[C@@H](CC[C@H]4[C@@H]5CC[C@H](C(C)=O)[C@@]5(C)CC(=O)[C@@H]43)C[C@@H]2O)CCO1` yielded an HD50 in the test on Mus musculus of 15.1 µM/kg. In test [1], this molecule gave an IC50 of 1490 nM.

Molecule `CC[C@H]1CN([C@H]2C[C@@]3(C)[C@@H](CC[C@@H]4[C@@H]3CC[C@]3(C)[C@@H](C(C)=O)CC[C@@H]43)C[C@@H]2O)CCO1` displayed an HD50 in the test on Mus musculus of 22.7 µM/kg.

The molecule `CC(=O)[C@H]1CC[C@H]2[C@@H]3CC[C@H]4C[C@H](O)CC[C@]4(C)[C@H]3C(=O)C[C@]12C` [ALFAXALONE] returned an HD50 in the test on Mus musculus of 6.3 µM/kg. The POT in test [2] was 700 nM.

For `CCO[C@H]1C[C@@]2(C)[C@@H](CC[C@@H]3[C@@H]2[C@H](N(C)C)C[C@]2(C)[C@@H](C(C)=O)CC[C@@H]32)C[C@@H]1O` [MINAXOLONE], the HD50 with Mus musculus came out at 7.3 µM/kg.
